Experimental data from different studies.

Structure (SMILES) | tested on | test | system | conditions | measurement | value
CN(C)[C@H]1C[C@@]23CC[C@@]4(O2)C(=CC[C@]2(C)C(c5ccc6ccncc6c5)=CC[C@H]24)C=C3[C@@H](O)[C@@H]1O | human PBMC | cell growth or viability, flow cytometry | – | – | CC50 | 100 µM
Cl.Cl.O=C(CCN1CCCCC1)c1ccc(-c2ccc(C(=O)CCN3CCCCC3)cc2)cc1 | – | – | Sprague-Dawley rat, plasma | oral, 25 mg/kg | half-life | 6.05 h
N#Cc1ccc(NC(=S)NN=Cc2ccc(F)cc2)cc1 | CRFK | cell growth or viability, MTS | – | – | CC50 | > 100 µg/mL
COC(=O)C(NC(=O)c1cn(CCCCCF)c2ccccc12)C(C)(C)C (stereo not drawn) | – | – | male Sprague-Dawley rat, plasma | subcutaneous, 200 µg/kg | half-life | 17.1 h
O=C(Nc1cccnn1)N1CCN([C@@H]2CCOc3cc(C(F)(F)F)ccc32)CC1 | – | – | male Sprague-Dawley rat, brain | oral, 1 mg/kg, 4 h | concentration | 438 ng/g
CC[C@@]1(O)C(=O)OCc2c1cc1n(c2=O)Cc2cc3ccccc3nc2-1 | MDCK | – | Caco-2 | 100 µM, 105 min, pH 7.4 | Papp B→A | 10 ×10⁻⁶ cm/s
O=C(O)C(F)(F)C(F)(F)C(F)(F)C(F)(F)C(F)(F)C(F)(F)C(F)(F)F | Solute carrier family 22 member 6 (SLC22A6, Homo sapiens, UniProt Q4U2R8) | transporter uptake, substrate | HEK293 | 2.5 min, pH 7.4 | Km | 65.8 µM
N#Cc1ccc(NC(=S)NN=Cc2ccccc2)cc1 | CRFK | cell growth or viability, MTS | – | – | CC50 | > 100 µg/mL
COC(=O)[C@H]1[C@@H](OC(=O)c2ccccc2)C[C@@H]2CC[C@H]1N2C | – | – | male Sprague-Dawley rat, plasma | intraperitoneal, 10 mg/kg, 1 h | concentration | 310 ng/mL
